Laboratory results as given in publication PMC5083853 (Bioorganic & medicinal chemistry, 2016).

Legend:
M9-ENL1 cells = assay: Cytotoxicity against M9-ENL1 leukemia cells; type: cell-based; details: for fold lower LC50 of C9 analog vs. C14-functionalized counterpart: 4, 6, 11 compared to 5, 7, 12
[1] = Human umbilical cord blood cell cytotoxicity test; type: cell-based; details: human, hUBC LC50, human umbilical cord blood cells, cell viability, mean ± SD (n = 3)
Outline: (§1)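 Fresh cord blood (within 48 h of collection) was separated on a Ficoll-Paque gradient and cultured without cryopreservation at 37 °C, 5% CO2, in serum-free Iscove's MDM with 20% BIT 9500, LDL and β-mercaptoethanol. Cells got ≥3 doses of test compound from DMSO stock for 24 h, were stained for CD45, CD34 and DAPI, and were analysed by flow cytometry. Viable CD34+CD45dim percentage was compared with vehicle.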

[2] = system: human umbilical cord blood cells (hUBC); assay: Human umbilical cord blood cell cytotoxicity test; type: cell-based; details: read-out: hUBC LC50; human umbilical cord blood cells, 24 h, cell viability, mean ± SD (n = 3)
Outline: as §1

[3] = Solubility in buffered solutions at neutral pH; type: physicochemical

SMILES: C=C1C(=O)O[C@H]2[C@H]1C[C@H](OC(=O)c1ccc3ccccc3c1)/C(C)=C/CC[C@@]1(C)O[C@@H]21 [Compound 4, (3aS,5S,9aR,10aS,10bS,E)-6,9a-dimethyl-3-methylene-2oxo2,3,3a,4,5,8,9,9a,10a,10bdecahydrooxireno[2′,3′:9,10]cycl odeca [1,2-b]furan-5-yl 2-naphthoate]
- fold lower LC50 of C9 analog vs. C14-functionalized counterpart (M9-ENL1 cells): 2- to 3 fold

SMILES: C=C1C(=O)O[C@H]2[C@H]1C[C@H](OC(=O)c1cn(C)c3ccccc13)/C(C)=C/CC[C@@]1(C)O[C@@H]21 [Compound 6, (3aS,5S,9aR,10aS,10bS,E)-6,9a-dimethyl-3-methylene-2-oxo-2,3,3a,4,5,8,9,9a,10a,10b decahydrooxireno [2′,3′:9,10] cyclodeca[1,2-b]furan-5-yl 1-methyl-1H-indole-3-carboxylate]
- fold lower LC50 of C9 analog vs. C14-functionalized counterpart (M9-ENL1 cells): 2- to 3 fold

SMILES: C=C1C(=O)O[C@H]2[C@H]1C[C@H](OC(=O)c1cc(-c3ccc(Cl)cc3)on1)/C(C)=C/CC[C@@]1(C)O[C@@H]21 [Compound 11, (3aR,5S,9aR,10aS,10bS,E)-6,9a-dimethyl-3-methylene-2-oxo-2,3,3a,4,5,8,9,9a,10a,10b-decahydrooxireno[2′,3′:9,10] cyclodeca[1,2-b]furan-5-yl 5-(4-chlorophenyl)isoxazole-3-carboxylate]
- fold lower LC50 of C9 analog vs. C14-functionalized counterpart (M9-ENL1 cells): 2- to 3 fold

SMILES: C=C1C(=O)O[C@H]2[C@H]1CC/C(COCc1ccccc1)=C/CC[C@@]1(C)O[C@@H]21 [Compound 14, (3aR,9aR,10aS,10bS,Z)-6-((benzyloxy)methyl)-9a-methyl-3-methylene-3a,4,5,8,9,9a,10a,10b-octahydrooxireno[2′,3′:9,10] cyclodeca[1,2-b]furan-2(3H)-one]
- fold lower cytotoxicity compared to C14-benzoylated counterpart (M9-ENL1 cells): 2 fold

SMILES: C=C1C(=O)O[C@H]2[C@H]1C[C@H](OC(C(=O)OCC)c1ccccc1C(F)(F)F)/C(C)=C/CC[C@@]1(C)O[C@@H]21 (stereo partly drawn) [Compound 20, ethyl2-(((3aR,5S,9aR,10aS,10bS,E)-6,9a-dimethyl-3-methylene-2-oxo-2,3,3a,4,5,8,9,9a,10a,10b-decahydrooxireno [2′,3′:9,10]cyclodeca[1,2-b]furan-5-yl)oxy)-2-(2-(trifluoromethyl)phenyl)acetate]
- fold lower LC50 than the phenyl-containing counterparts (18, 19) (M9-ENL1 cells): 2- to 3 fold

SMILES: C=C1C(=O)O[C@H]2[C@H]1CC/C(COC(C(=O)OCC)c1ccccc1C(F)(F)F)=C/CC[C@@]1(C)O[C@@H]21 (stereo partly drawn) [Compound 21, ethyl2-(((3aR,9aR,10aS,10bS,Z)-9a-methyl-3-methylene-2-oxo-2,3,3a,4,5,8,9,9a,10a,10b-decahydrooxireno[2′,3′:9,10]cyclodeca[1,2-b]furan-6-yl)methoxy)-2-(2-(trifluoromethyl)phenyl)acetate]
- fold lower LC50 than the phenyl-containing counterparts (18, 19) (M9-ENL1 cells): 2- to 3 fold

SMILES: C=C1C(=O)O[C@H]2[C@H]1C[C@H](OC(C(=O)OCC)c1ccc(C(F)(F)F)cc1)/C(C)=C/CC[C@@]1(C)O[C@@H]21 (stereo partly drawn) [Compound 22, ethyl 2-(((3aR,5S,9aR,10aS,10bS,E)-6,9a-dimethyl-3-methylene-2-oxo-2,3,3a,4,5,8,9,9a,10a,10b-decahydrooxireno [2′,3′:9,10]cyclodeca[1,2-b]furan-5-yl)oxy)-2-(4-(trifluoromethyl)phenyl)acetate]
- fold lower LC50 than the phenyl-containing counterparts (18, 19) (M9-ENL1 cells): 2- to 3 fold

SMILES: C=C1C(=O)O[C@H]2[C@H]1C[C@H](OC(C(=O)OCC)c1ccc(C(F)(F)F)cc1)/C(C)=C/CC[C@@]1(C)O[C@@H]21 (stereo partly drawn) [Compound 22a, ethyl 2-(((3aR,5S,9aR,10aS,10bS,E)-6,9a-dimethyl-3-methylene-2-oxo-2,3,3a,4,5,8,9,9a,10a,10b-decahydrooxireno [2′,3′:9,10]cyclodeca[1,2-b]furan-5-yl)oxy)-2-(4-(trifluoromethyl)phenyl)acetate]
- CC50 at 24 h [1]: > 5 µM

SMILES: C=C1C(=O)O[C@@H]2[C@@H]1CC/C(COC(C(=O)OCC)c1ccc(C(F)(F)F)cc1)=C/CC[C@]1(C)O[C@H]21 (stereo partly drawn) [Compound 23, ethyl 2-(((3aR,9aR,10aS,10bS,Z)-9a-methyl-3-methylene-2-oxo-2,3,3a,4,5,8,9,9a,10a,10b-decahydrooxireno[2′,3′:9,10]cyclodeca[1,2-b]furan-6-yl)methoxy)-2-(4-(trifluoromethyl)phenyl)acetate]
- fold lower LC50 than the phenyl-containing counterparts (18, 19) (M9-ENL1 cells): 2- to 3 fold

SMILES: C=C1C(=O)O[C@@H]2[C@@H]1CC/C(COC(C(=O)OCC)c1ccc(C(F)(F)F)cc1)=C/CC[C@]1(C)O[C@H]21 (stereo partly drawn) [Compound 23b, ethyl 2-(((3aR,9aR,10aS,10bS,Z)-9a-methyl-3-methylene-2-oxo-2,3,3a,4,5,8,9,9a,10a,10b-decahydrooxireno[2′,3′:9,10]cyclodeca[1,2-b]furan-6-yl)methoxy)-2-(4-(trifluoromethyl)phenyl)acetate]
- CC50 [2]: > 5 µM

SMILES: C=C1C(=O)O[C@H]2[C@H]1C[C@H](OC(C(=O)OCc1ccccc1)c1ccccc1)/C(C)=C/CC[C@@]1(C)O[C@@H]21 (stereo partly drawn) [Compound 25a, benzyl 2-(((3aR,5S,9aR,10aS,10bS,E)-6,9a-dimethyl-3-methylene-2-oxo-2,3,3a,4,5,8,9,9a,10a,10b-decahydrooxireno [2′,3′:9,10]cyclodeca[1,2-b]furan-5-yl)oxy)-2-phenylacetate]
- CC50 at 24 h [1]: > 5 µM

SMILES: C=C1C(=O)O[C@H]2[C@H]1C[C@H](OC(C(=O)OCc1ccccc1)c1ccccc1)/C(C)=C/CC[C@@]1(C)O[C@@H]21 (stereo partly drawn) [Compound 25b, benzyl 2-(((3aR,5S,9aR,10aS,10bS,E)-6,9a-dimethyl-3-methylene-2-oxo-2,3,3a,4,5,8,9,9a,10a,10b-decahydrooxireno [2′,3′:9,10]cyclodeca[1,2-b]furan-5-yl)oxy)-2-phenylacetate]
- CC50 [2]: > 5 µM

SMILES: C=C1C(=O)O[C@H]2[C@H]1C[C@H](OC(C(=O)OCCN1CCOCC1)c1ccccc1)/C(C)=C/CC[C@@]1(C)O[C@@H]21 (stereo partly drawn) [Compound 27, 2-morpholinoethyl2-(((3aR,5S,9aR,10aS,10bS,E)-6,9a-dimethyl-3-methylene-2-oxo-2,3,3a,4,5,8,9,9a,10a,10b-decahydrooxireno[2′,3′:9,10]cyclodeca[1,2-b]furan-5-yl)oxy)-2-phenyl acetate]
- fold reduction of activity compared to PTL (M9-ENL1 cells): 3 to 5 folds
- solubility in buffered solutions [3]: improved solubility

SMILES: C=C1C(=O)O[C@H]2[C@H]1CC/C(COC(C(=O)OCCN1CCOCC1)c1ccccc1)=C/CC[C@@]1(C)O[C@@H]21 (stereo partly drawn) [Compound 28, 2-morpholinoethyl 2-(((3aR,9aR,10aS,10bS,Z)-9a-methyl-3-methylene-2-oxo-2,3,3a,4,5,8,9,9a,10a,10b-decahydrooxireno [2′,3′:9,10]cyclodeca[1,2-b]furan-6-yl)methoxy)-2-phenylacetate]
- fold reduction of activity compared to PTL (M9-ENL1 cells): 3 to 5 folds
- solubility in buffered solutions [3]: improved solubility

SMILES: C=C1C(=O)O[C@H]2[C@H]1CC/C(COC(C(=O)OCCN1CCCC1)c1ccccc1)=C/CC[C@@]1(C)O[C@@H]21 (stereo partly drawn) [Compound 29, 2-(pyrrolidin-1-yl)ethyl 2-(((3aR,5S,9aR,10aS,10bS,E)-6,9a-dimethyl-3-methylene-2-oxo-2,3,3a,4,5,8,9,9a,10a,10b-decahydrooxireno[2′,3′:9,10]cyclodeca[1,2-b]furan-5-yl)oxy)-2-phenylacetate]
- fold reduction of activity compared to PTL (M9-ENL1 cells): 3 to 5 folds
- solubility in buffered solutions [3]: improved solubility

SMILES: C=C1C(=O)O[C@H]2[C@H]1CC/C(C)=C/CC[C@@]1(C)O[C@@H]21 [PTL, parthenolide, reference compound]
- CC50 at 24 h [1]: > 20 µM
